Assay results taken from paper PMC9749463 (European Journal of Pharmacology, 2021).
Like-named read-outs stand apart in the source and are kept apart here. One block for each molecule: values may come before it.

Key:
human recombinant NaV1.5 = details: 30 μM, manual patch-clamp; ref Crumb et al., 2016; cited from earlier work
human recombinant CaV1.2 = details: 30 μM, manual patch-clamp; ref Crumb et al., 2016; cited from earlier work
human recombinant KV4.3 = details: 30 μM, manual patch-clamp; ref Crumb et al., 2016; cited from earlier work
human recombinant KV7.1 = details: 30 μM, manual patch-clamp; ref Crumb et al., 2016; cited from earlier work
Kir2.1 [1] = molecular target: T1, Kir2.1 (Homo sapiens, UniProt P63252); details: read-out: IC50 Kir2.1; manual patch-clamp; ref Crumb et al., 2016; cited from earlier work
T1 sequence (P63252 1-427): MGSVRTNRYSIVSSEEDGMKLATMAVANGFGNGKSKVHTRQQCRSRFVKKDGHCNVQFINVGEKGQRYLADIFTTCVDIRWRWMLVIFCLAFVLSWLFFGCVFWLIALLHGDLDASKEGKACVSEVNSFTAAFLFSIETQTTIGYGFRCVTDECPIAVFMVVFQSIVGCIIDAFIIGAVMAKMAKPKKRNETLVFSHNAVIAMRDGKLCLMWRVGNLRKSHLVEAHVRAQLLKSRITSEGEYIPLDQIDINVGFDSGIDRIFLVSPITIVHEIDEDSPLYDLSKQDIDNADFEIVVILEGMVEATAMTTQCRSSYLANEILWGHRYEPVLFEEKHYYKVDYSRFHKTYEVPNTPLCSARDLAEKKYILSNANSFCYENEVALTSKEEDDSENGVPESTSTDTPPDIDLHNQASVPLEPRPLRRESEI

Kir2.1 [2] = details: read-out: IC50 Kir2.1 outward component; ref Rodriguez-Menchaca et al., 2008; cited from earlier work
CaV1.2/β2/α2δ1 = CaV1.2/β2/α2δ1 (Homo sapiens, UniProt Q13936); test: automated patch-clamp; format: cell-based; details: CdCl2 0.2 mM, end of recording
hERG [3] = details: read-out: IC50 hERG; QPatch II platform; ref Okada et al., 2021; cited from earlier work
Kir2.1 [4] = details: read-out: IC50 Kir2.1; QPatch II platform; ref Okada et al., 2021; cited from earlier work
[5] = HCQ monotherapy, meta-analysis of 28 clinical studies; ref Oscanoa et al., 2020; cited from earlier work
[6] = ref Carlsson et al., 2020; cited from earlier work
[7] = test system: human adult cardiomyocytes; details: potassium in buffer decreased from 4 mM to 2.5 mM; ref Jordaan et al., 2021; cited from earlier work
hERG [8] = molecular target: hERG (Homo sapiens, UniProt Q12809); test: automated patch-clamp; format: cell-based; details: ratio of IC50 values
NaV1.5 = NaV1.5 (Homo sapiens, UniProt Q14524); test: automated patch-clamp; format: cell-based; details: for decrease of NaV1.5 current: up to the highest tested concentration of 90 μM, attributable to current rundown
Kir2.1 [9] = molecular target: T1, Kir2.1; test: automated patch-clamp; format: cell-based; details: levorotatory enantiomer the most potent
rabbit Purkinje fibers = test: current clamp action potential recording on excised rabbit Purkinje fibers; details: for effect on membrane and AP parameters: 0.3 μM, any beating rate
Summary of the method: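 Purkinje fibers came from male New Zealand rabbits (1.7–2.1 kg). They were superfused at 10 mL/min and 36 ± 1 °C with bicarbonate buffer at pH 7.4. APs were recorded with 3 M KCl microelectrodes under pacing at 3, 1 and 0.25 Hz. Test compound (0.3, 3, 10, 30 μM) was applied for 30 min each, ascending, followed by 30 min washout; n = 6. Analysis used ANOVA with Dunnett versus baseline.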

[10] = in vitro; ref McLachlan et al., 1993; cited from earlier work
[11] = test system: human immune-deficiency virus serotype 1; details: human T-cell lines and macrophage hybridoma; ref Chiang et al., 1996; cited from earlier work
Plasmodium falciparum = details: isolates grown in human erythrocytes; ref Warhurst et al., 2003; cited from earlier work
[12] = ref Wainer et al., 1994; cited from earlier work
KV4.3/KChIP2.2 = molecular target: T2, KV4.3/KChIP2.2 (Homo sapiens, UniProt Q9UK17); test: automated patch-clamp; format: cell-based
T2 sequence (Q9UK17 1-655): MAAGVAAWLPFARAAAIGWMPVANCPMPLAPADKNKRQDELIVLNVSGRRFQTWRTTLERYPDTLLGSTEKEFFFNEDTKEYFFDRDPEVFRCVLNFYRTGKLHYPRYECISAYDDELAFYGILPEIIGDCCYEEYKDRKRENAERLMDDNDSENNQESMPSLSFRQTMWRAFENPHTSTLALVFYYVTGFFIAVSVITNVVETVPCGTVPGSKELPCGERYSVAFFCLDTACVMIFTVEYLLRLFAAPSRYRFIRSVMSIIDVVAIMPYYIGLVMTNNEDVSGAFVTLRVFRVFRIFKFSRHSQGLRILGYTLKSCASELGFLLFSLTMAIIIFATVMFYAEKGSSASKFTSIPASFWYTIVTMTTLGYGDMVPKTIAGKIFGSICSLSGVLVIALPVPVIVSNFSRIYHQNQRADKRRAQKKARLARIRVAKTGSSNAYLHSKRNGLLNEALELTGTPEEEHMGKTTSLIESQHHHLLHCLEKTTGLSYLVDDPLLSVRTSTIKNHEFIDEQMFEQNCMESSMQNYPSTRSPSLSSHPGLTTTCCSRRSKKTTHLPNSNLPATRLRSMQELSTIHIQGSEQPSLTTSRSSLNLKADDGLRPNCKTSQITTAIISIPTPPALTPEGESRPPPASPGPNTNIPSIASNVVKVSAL
T2 sequence (Q9NS61 1-252 isoform Q9NS61-2 partner): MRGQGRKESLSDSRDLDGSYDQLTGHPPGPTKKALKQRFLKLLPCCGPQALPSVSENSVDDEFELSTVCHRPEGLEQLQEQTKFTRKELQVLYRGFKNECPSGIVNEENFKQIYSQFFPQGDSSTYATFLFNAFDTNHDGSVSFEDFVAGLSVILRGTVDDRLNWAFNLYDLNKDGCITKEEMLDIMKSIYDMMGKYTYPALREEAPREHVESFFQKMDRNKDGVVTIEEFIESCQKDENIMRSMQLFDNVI
Summary of the method: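 CHO cells constitutively expressing human KV4.3/KChIP2.2 were whole-cell recorded at room temperature. Cells were held at −80 mV and stepped to +20 mV with 500 ms pulses. Test compound was applied at six cumulative ascending concentrations up to 90 μM in 0.3% or 1% DMSO with 1% Pluronic F-68. Leak was removed with 30 μM SKF-96365. Integral charge was normalized to pre-drug, and IC50 was fitted sigmoidally (0–100% constrained) with 95% CI.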

KV7.1/minK = KV7.1/minK (Homo sapiens, UniProt P51787); test: automated patch-clamp; format: cell-based
KV7.1/minK, sequence (P51787 whole entry): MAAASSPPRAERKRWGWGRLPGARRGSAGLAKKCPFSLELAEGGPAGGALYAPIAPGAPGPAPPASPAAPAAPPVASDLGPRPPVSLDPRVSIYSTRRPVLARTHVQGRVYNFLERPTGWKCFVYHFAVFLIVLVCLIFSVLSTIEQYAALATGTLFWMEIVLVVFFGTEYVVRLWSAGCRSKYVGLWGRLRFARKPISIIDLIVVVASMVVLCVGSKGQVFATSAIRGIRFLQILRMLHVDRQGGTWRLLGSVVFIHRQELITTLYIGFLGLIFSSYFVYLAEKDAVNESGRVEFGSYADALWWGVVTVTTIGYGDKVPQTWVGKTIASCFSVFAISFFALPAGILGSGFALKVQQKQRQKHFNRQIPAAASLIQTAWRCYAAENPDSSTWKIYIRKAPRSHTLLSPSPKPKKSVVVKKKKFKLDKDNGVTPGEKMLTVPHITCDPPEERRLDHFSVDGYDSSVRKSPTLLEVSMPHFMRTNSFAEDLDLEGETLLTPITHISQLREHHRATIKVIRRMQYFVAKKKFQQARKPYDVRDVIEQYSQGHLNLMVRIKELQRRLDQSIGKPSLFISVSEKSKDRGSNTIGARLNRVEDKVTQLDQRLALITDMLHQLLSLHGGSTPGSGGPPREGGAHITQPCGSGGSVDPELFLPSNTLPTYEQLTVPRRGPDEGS

NaV1.5, sequence (Q14524 whole entry): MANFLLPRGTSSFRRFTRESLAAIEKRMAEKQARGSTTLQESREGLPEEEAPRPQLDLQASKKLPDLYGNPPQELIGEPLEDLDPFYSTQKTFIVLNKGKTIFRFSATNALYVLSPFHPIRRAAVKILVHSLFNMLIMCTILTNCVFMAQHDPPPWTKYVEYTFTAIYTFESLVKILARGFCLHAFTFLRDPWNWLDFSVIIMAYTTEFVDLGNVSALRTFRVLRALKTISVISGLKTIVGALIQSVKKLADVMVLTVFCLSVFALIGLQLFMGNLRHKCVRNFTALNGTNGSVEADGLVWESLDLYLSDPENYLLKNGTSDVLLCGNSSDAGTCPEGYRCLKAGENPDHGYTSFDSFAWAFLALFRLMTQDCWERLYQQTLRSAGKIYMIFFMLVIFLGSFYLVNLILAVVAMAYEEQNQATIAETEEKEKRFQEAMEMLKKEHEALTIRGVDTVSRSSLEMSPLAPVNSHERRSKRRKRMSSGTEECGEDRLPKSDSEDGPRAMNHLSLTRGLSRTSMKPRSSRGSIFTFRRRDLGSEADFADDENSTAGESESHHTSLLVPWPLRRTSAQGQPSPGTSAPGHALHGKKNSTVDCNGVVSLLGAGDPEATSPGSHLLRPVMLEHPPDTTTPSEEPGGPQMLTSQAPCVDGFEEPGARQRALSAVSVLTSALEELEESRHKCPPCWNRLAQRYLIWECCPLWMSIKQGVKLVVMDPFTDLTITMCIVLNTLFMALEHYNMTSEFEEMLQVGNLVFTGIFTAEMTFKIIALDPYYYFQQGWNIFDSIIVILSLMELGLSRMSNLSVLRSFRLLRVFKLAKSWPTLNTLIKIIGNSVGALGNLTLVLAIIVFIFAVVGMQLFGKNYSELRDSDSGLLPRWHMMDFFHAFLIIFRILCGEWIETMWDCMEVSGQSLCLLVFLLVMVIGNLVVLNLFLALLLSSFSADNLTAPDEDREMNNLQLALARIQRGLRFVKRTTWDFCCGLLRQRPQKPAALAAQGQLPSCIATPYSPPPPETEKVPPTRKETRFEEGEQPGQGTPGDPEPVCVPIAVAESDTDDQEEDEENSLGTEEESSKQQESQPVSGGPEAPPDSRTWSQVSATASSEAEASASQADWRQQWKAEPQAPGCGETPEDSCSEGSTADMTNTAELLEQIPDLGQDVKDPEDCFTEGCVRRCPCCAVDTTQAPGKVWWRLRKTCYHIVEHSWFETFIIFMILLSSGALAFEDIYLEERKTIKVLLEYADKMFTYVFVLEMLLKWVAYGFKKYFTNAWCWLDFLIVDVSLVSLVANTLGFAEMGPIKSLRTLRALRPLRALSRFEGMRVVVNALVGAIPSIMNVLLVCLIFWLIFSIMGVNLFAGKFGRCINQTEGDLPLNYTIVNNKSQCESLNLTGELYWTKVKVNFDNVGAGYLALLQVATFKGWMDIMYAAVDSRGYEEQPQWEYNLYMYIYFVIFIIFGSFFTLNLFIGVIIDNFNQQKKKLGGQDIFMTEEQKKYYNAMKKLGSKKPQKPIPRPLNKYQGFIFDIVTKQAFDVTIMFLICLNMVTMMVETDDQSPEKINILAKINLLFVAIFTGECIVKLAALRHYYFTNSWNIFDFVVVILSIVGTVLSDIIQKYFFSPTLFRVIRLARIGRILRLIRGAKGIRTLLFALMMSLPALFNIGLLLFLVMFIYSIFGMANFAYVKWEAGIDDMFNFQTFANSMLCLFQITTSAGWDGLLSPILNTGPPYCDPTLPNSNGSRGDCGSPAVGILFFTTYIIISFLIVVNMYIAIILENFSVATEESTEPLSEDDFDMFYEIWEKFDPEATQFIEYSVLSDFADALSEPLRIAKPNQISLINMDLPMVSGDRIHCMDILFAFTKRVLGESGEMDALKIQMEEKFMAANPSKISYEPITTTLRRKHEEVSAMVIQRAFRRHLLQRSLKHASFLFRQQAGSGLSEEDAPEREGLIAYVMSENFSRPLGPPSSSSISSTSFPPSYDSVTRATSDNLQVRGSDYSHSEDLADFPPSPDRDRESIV
hERG (Homo sapiens, UniProt Q12809), sequence (Q12809 whole entry): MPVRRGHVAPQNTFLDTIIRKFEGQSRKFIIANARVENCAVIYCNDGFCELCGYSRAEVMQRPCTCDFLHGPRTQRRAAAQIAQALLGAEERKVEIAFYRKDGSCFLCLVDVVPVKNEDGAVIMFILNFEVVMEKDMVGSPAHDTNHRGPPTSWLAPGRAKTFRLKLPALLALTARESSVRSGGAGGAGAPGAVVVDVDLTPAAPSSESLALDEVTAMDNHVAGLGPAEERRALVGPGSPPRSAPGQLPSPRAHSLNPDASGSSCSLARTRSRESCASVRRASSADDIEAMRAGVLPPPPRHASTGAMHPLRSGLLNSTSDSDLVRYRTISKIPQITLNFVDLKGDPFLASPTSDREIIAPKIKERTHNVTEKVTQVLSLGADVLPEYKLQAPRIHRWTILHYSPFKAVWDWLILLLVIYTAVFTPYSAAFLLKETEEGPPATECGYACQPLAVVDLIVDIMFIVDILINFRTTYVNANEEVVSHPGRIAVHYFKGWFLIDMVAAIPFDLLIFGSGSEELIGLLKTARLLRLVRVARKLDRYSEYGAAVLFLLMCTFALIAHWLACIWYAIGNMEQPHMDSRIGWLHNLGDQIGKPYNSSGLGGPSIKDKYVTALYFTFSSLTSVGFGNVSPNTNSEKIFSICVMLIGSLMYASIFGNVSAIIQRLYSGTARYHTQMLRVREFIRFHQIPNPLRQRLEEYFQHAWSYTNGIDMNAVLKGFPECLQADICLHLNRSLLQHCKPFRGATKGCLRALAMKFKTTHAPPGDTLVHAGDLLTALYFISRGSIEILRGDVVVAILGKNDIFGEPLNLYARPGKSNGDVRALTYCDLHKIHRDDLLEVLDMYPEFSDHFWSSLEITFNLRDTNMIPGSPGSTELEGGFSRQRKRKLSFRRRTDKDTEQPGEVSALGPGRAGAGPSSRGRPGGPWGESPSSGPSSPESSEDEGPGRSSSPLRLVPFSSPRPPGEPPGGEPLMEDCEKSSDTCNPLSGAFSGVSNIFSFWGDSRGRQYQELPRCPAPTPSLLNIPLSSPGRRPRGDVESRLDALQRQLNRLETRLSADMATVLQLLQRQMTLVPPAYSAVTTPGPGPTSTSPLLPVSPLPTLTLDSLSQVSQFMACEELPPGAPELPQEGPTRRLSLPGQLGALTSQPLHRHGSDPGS

SMILES: CCN(CC)CCCC(C)Nc1ccnc2cc(Cl)ccc12 (stereo not drawn) [CQ, chloroquine]
- inhibition of NaV1.5 (human recombinant NaV1.5): less than 20%
- inhibition of CaV1.2 (human recombinant CaV1.2): less than 20%
- inhibition of KV4.3 (human recombinant KV4.3): less than 20%
- inhibition of KV7.1 (human recombinant KV7.1): less than 20%
- IC50 (Kir2.1 [1]): 11 µM
- IC50 (Kir2.1 [2]): 9 µM

SMILES: [Cl][Cd][Cl] [CdCl2]
- effect on CaV1.2 currents (CaV1.2/β2/α2δ1): inhibited all the currents

SMILES: CCN(CCO)CCCC(C)Nc1ccnc2cc(Cl)ccc12 (stereo not drawn) [HCQ, Hydroxychloroquine]
- IC50 (hERG [3]): 17 µM
- IC50 (Kir2.1 [4]): 30 µM
- occurrence of QT-prolongations [5]: below 2%
- plasma concentrations relative to blood [6]: two-fold lower
- proarrhythmic risk at reduced potassium [7]: proarrhythmic risk rose significantly

Further lines, with some results ahead:

- block-potency ratio of the enantiomers against Kir2.1 (Kir2.1 [9]): two-fold
- autogenic activity (rabbit Purkinje fibers; 10 μM and 30 μM): inducing autogenic activity
SMILES: CCN(CCO)CCCC(C)Nc1ccnc2cc(Cl)ccc12 (stereo not drawn) [R(-)HCQ]
- greater potency of R(-)HCQ over S(+)HCQ on hERG (hERG [8]): 3.7 fold
- decrease of NaV1.5 current (NaV1.5): below 10%
- effect on membrane and AP parameters (rabbit Purkinje fibers): neither R(-)HCQ nor S(+)HCQ had a significant effect
- decrease of median resting membrane potential (rabbit Purkinje fibers; 30 μM, 60 bpm (1 Hz)): 20%
- increase of AP duration at near complete repolarization (APD90) (rabbit Purkinje fibers; 30 μM, 180 bpm, n = 2 readings): 25%
- early after depolarizations (EADs) (rabbit Purkinje fibers; any concentration and pacing rate): no torsadogenic early after depolarizations (EADs) events were observed
- free fraction (plasma protein binding) [10]: 63%
- inhibition of HIV-1 replication, comparison of enantiomers [11]: equipotent
- inhibition of Plasmodium falciparum proliferation, comparison of enantiomers (Plasmodium falciparum): identical IC50 values
- accumulation in ocular tissue [12]: preferential accumulation

- abnormal AP exhibiting EADs (rabbit Purkinje fibers; 10 μM, 15 bpm): one of the six fibers
- abnormal AP exhibiting EADs (rabbit Purkinje fibers; 30 μM, 15 bpm, fibers that could follow pacing): one of the four fibers
- autogenic activity escaping electrical pacing (rabbit Purkinje fibers; 30 μM, all rates): two out of six fibers
SMILES: CCN(CCO)CCC[C@H](C)Nc1ccnc2cc(Cl)ccc12 [S(+)HCQ]
- decrease of NaV1.5 current (NaV1.5): below 10%
- effect on membrane and AP parameters (rabbit Purkinje fibers): neither R(-)HCQ nor S(+)HCQ had a significant effect
- increase of median APD90 (rabbit Purkinje fibers; 10 μM, 15 bpm): 56%
- median APD90 duration in presence of drug (rabbit Purkinje fibers; 10 μM, 15 bpm): 827 ms
- increase of median APD90 (rabbit Purkinje fibers; 10 μM, 60 bpm): 34%
- median APD90 duration in presence of drug (rabbit Purkinje fibers; 10 μM, 60 bpm): 481 ms
- increase of median APD90 (rabbit Purkinje fibers; 10 μM, 180 bpm): 12%
- median APD90 duration in presence of drug (rabbit Purkinje fibers; 10 μM, 180 bpm): 246 ms
- decrease of median resting membrane potential (rabbit Purkinje fibers; 30 μM, 180 bpm (3 Hz)): 11%
- free fraction (plasma protein binding) [10]: 36%
- inhibition of HIV-1 replication, comparison of enantiomers [11]: equipotent
- inhibition of Plasmodium falciparum proliferation, comparison of enantiomers (Plasmodium falciparum): identical IC50 values

- IC50 (KV4.3/KChIP2.2): 11 µM
- IC50 (KV7.1/minK): 7.2 µM
SMILES: CC(C)COCC(CN(Cc1ccccc1)c1ccccc1)N1CCCC1 (stereo not drawn) [bepridil]
- IC50 (NaV1.5): 2.5 µM
